From PubChem BioAssay AID504382 (The Scripps Research Institute Molecular Screening Center, 2011)
About 460 (18%) of roughly 2,500 compounds were called active. The list is a sample of the results. Values without a mark were called inactive.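 Rule for the calls: active = mean activation above a cutoff of low control average plus 3 SD from the earlier screen (cut at about 12% in these data); inactive = the rest.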

Experiment: IANBD-channel fluorescence artefacts in buffer – biochemical, artefact control for cardiac RTF calcium sensitizer project, confirmation (AID 504382)
Settings: IANBD fluorescence interference counterscreen, EC20 Ca2+, at 7.2 µM, stronger effect = higher value, scaled: EC20 calcium 0, EC100 calcium 100
Method in brief: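 Technique: fluorescence, 480/540 nm / Medium: MOPS-based buffer with KCl, MgCl2, EGTA, NTA, DTT, pH 7.2 / Probe or stimulus: calcium at EC20 level, 0.472 mM final / Repeats: triplicate wells per compound / Times: 15 min compound exposure at 25 °C / Measure: compound fluorescence interference relative to control well signal range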
Molecule `COc1ccccc1C(=O)Oc1ccc2c(c1)O/C(=C\c1ccncc1)C2=O` has a fluorescence artifact activation of 8.13%. Molecule `O=C(CCN1C(=O)/C(=C/c2cccs2)SC1=S)NNC(=O)c1cccc(O)c1` has a fluorescence artifact activation of -0.08%. `COc1ccc2nc(C)cc(NCc3ccc(F)cc3)c2c1` gave a fluorescence artifact activation of 0.15%. `CCOC(=O)/C(=N\Nc1ccc(C(C)=O)cc1)c1csc(Nc2ccccc2)n1` gave a fluorescence artifact activation of -0.08%. `O[C@@H]1CN(C2CCCCC2)CC[C@H]1N1CCN(CCc2ccccc2)CC1` gave a fluorescence artifact activation of 7.79%. `CCOC(=O)c1ccc(N=c2sc(C(=O)OC)cc(=O)n2CCCN2CCOCC2)cc1` gave a fluorescence artifact activation of -0.02%. In the case of `Cc1ccccc1-n1c(O)c(/C=C/C=Nc2ccccc2)c(=O)[nH]c1=O`, the fluorescence artifact activation is reported as 2.27%. For `CC(=O)c1ccc2c(c1)c(C#N)c1ccccc1[n+]2[O-]`, the fluorescence artifact activation was 57.1% (active). Molecule `O=C(N/N=C/c1sc(N2CCOCC2)nc1-c1ccccc1)c1cccc(S(=O)(=O)N2CCCC2)c1` has a fluorescence artifact activation of 0%. With `CC(=O)Oc1ccc(N2C(=O)C3C(C2=O)C(C(=O)c2ccc(Cl)cc2)N2CCCC32)cc1` (stereo not drawn) the fluorescence artifact activation was 12.2% (active). Work on `O=C(Nc1ccccc1)OC1CCC2CC1CCC2OC(=O)Nc1ccccc1` (stereo not drawn) yielded a fluorescence artifact activation of -0.01%. For `COC(=O)C1=C(C(=O)OC)[C@@H]2Nc3ccccc3[C@@]23C[C@@H](C(=O)OC)N(C(=O)c2cccs2)C3=N1`, the fluorescence artifact activation was 11.6%. Work on `COc1cc(/C=C/C=C2/CC/C(=C/C=C/c3ccc(O)c(OC)c3)C2=O)ccc1O` yielded a fluorescence artifact activation of 7.81%. For `Cn1cccc1/C=C1/SC(=S)N(CC(=O)O)C1=O`, the fluorescence artifact activation was 52.3% (active). In the case of `CC(=O)Nc1ccc(NC(=O)C(C)OC(=O)/C(C#N)=C/c2ccc(N(C)C)cc2)cc1` (stereo not drawn), the fluorescence artifact activation is reported as 2.64%. `CCN(C(=O)c1cc2ccccc2oc1=O)c1ccccc1` showed a fluorescence artifact activation of 1.56%. Work on `C/C(=N/NC(=O)Nc1ccccc1)c1ccc(C)cc1` yielded a fluorescence artifact activation of -0.02%. With `COC(=O)C(C)n1cnc2c(nnn2Cc2ccc(Cl)cc2)c1=O` (stereo not drawn) the fluorescence artifact activation was 0.03%. `CCOC(=O)c1cn(-c2ccc(F)c(F)c2F)c2c(F)c(F)c(F)cc2c1=O` showed a fluorescence artifact activation of 0.24%. In the case of `COc1ccc(/C=N/N=C2/CC(C)(C)Cc3n[nH]c(=O)cc32)cc1`, the fluorescence artifact activation is reported as 357% (active). With `COc1ccc(S(=O)(=O)Nc2cc(C)on2)cc1` the fluorescence artifact activation was 26.7% (active). `CCN(CC)C1=CC2=CC(=C(C#N)C#N)CCC2CC1` (stereo not drawn) showed a fluorescence artifact activation of 0.13%. Work on `C=CCN1C(=O)/C(=C\C=C2\N(C)c3ccccc3C2(C)C)SC1=S` yielded a fluorescence artifact activation of 0.06%. For `CN1CCS/C1=C/C=C1\SC(=S)N(CC(=O)O)C1=O`, the fluorescence artifact activation was 18.9% (active). In the case of `O=C1/C(=C/C=C/c2ccccc2)Oc2c1ccc(O)c2CN1CCN(CCO)CC1`, the fluorescence artifact activation is reported as 46.6% (active). In the case of `CCOC(=O)c1[nH]c2ccc(OCC)cc2c1CCCN1C(=O)c2ccccc2C1=O`, the fluorescence artifact activation is reported as 87.1% (active). For `O=C(C1=NN(c2ccccc2)C2C(=O)N(c3ccccc3)C(=O)C12)c1ccccc1` (stereo not drawn), the fluorescence artifact activation was -0.1%. `CCC(C)[C@H](NC(=O)N1CCC(C)CC1)C(=O)OC` (stereo partly drawn) gave a fluorescence artifact activation of -0.05%. `Cc1ccccc1C(=O)c1cccn1CC(=O)NCCCN1CC(C)CC(C)C1` (stereo not drawn) showed a fluorescence artifact activation of 0.1%. `Cc1ccc(NC(=O)O/N=C/c2ccc(F)cc2)cc1` showed a fluorescence artifact activation of 0.14%. In the case of `CCCN1C(=O)/C(=C/c2ccc(N3CCOCC3)cc2)NC1=S`, the fluorescence artifact activation is reported as 131% (active). In the case of `O=C(Nc1ccccc1)C1=C[C@H](c2ccc3c(c2)OCO3)C[C@H](OCCCCO)O1`, the fluorescence artifact activation is reported as 1.74%. Molecule `O=C1NC(c2ccccc2)=C(c2nc3ccccc3s2)C(c2ccc(O)cc2)N1` (stereo not drawn) has a fluorescence artifact activation of -0.03%. In the case of `CCN1/C(=C\C=C(C(C)=O)C(C)=O)Sc2ccccc21`, the fluorescence artifact activation is reported as 0.42%. In the case of `O=C(Nc1ccccc1-c1ccccc1)c1ccc(Cl)c([N+](=O)[O-])c1`, the fluorescence artifact activation is reported as 8.22%. Molecule `C=COc1ccc(N2C(=O)c3ccccc3OC2C)cc1` (stereo not drawn) has a fluorescence artifact activation of 2.14%. Molecule `COc1ccc(C(Nc2ccc(S(=O)(=O)NCC3CCCO3)cc2)C(=O)NC(C)(C)C)cc1OC` (stereo not drawn) has a fluorescence artifact activation of 0.01%. `Cc1cc(C(=O)NNC(=S)NCc2ccccc2)cs1` gave a fluorescence artifact activation of -0.07%. In the case of `COc1ccc(/C=C2/SC(c3ccc(C)cc3)=NC2=O)cc1OC`, the fluorescence artifact activation is reported as 6.74%. With `COc1cc([C@@H]2[C@H]3CN(C)CC=C3C(C#N)=C(N)C2(C#N)C#N)cc2c1OCO2` the fluorescence artifact activation was 0.14%. With `Cc1nnc(-c2ccccc2)c(=O)n1/N=C/c1c(O)ccc2ccccc12` the fluorescence artifact activation was 0.11%. For `O=C(Cc1cccs1)N1CCN(S(=O)(=O)c2cc(Cl)ccc2Cl)CC1`, the fluorescence artifact activation was 1.88%. With `CCN(CC)c1nc2ccccc2nc1C(C#N)C(=O)NCCc1ccccc1` (stereo not drawn) the fluorescence artifact activation was 164% (active). `CCCCN1C(=O)/C(=C/C=C2/CC(C)(C)CN2C)SC1=S` showed a fluorescence artifact activation of -0.02%. `CC(=O)c1ccc(NC(=O)CN2C(=O)/C(=C/C=C/c3ccccc3)SC2=S)cc1` showed a fluorescence artifact activation of 0.03%. `Cc1cc(=O)oc2cc(OCC(=O)OCC(=O)NC(C)C)ccc12` showed a fluorescence artifact activation of -0.02%. For `Cn1c(O)c(/C=N/NC(=O)c2cc3ccccc3cc2O)c2ccccc21`, the fluorescence artifact activation was 70% (active). `COC(=O)c1cc2c(C)c(C)c3ccccn3c-2c1C(=O)OC` showed a fluorescence artifact activation of 0.46%. `CCOc1ccc(N2C(=O)CC(SCc3nc4ccccc4[nH]3)C2=O)cc1` (stereo not drawn) gave a fluorescence artifact activation of 0.12%. In the case of `CC(C)C[C@@H](CN=[N+]=[N-])N1CCN(C)CCC1=O`, the fluorescence artifact activation is reported as 0.09%. With `COC(=O)c1cc2c(=O)c3ccccc3oc2nc1/C=C/N(C)C` the fluorescence artifact activation was 0.12%. In the case of `CC1=Nc2ccccc2/C1=C/c1nc(-c2ccc(C)s2)oc1O`, the fluorescence artifact activation is reported as 0.4%. Molecule `Cc1cc[n+](-c2[nH]c(=O)sc2/C=N/NC([S-])=Nc2ccccc2)cc1` has a fluorescence artifact activation of 1.49%. In the case of `O=C(CSc1ccc(-c2cccs2)nn1)N1CCCCC1`, the fluorescence artifact activation is reported as 0.91%. With `CCN(CC)c1ccc(/C=c2\sc3nnc(-c4ccccc4Cl)n3c2=O)cc1` the fluorescence artifact activation was 13.8% (active). Molecule `Cc1ccc(-n2c(C)cc(C(=O)COC(=O)c3ccc[nH]c3=O)c2C)cc1` has a fluorescence artifact activation of -0.02%. `CCCC(CCC(=O)Nc1ccc(S(N)(=O)=O)cc1)C(=O)O` (stereo not drawn) gave a fluorescence artifact activation of 0.96%. `Cc1ccc(-c2nc(NC(=O)CSc3cc(C)c4ccccc4n3)ns2)cc1` gave a fluorescence artifact activation of 0.03%. In the case of `O=C(Nn1cnnc1)c1cc([N+](=O)[O-])cc([N+](=O)[O-])c1`, the fluorescence artifact activation is reported as 0.03%. In the case of `CCOc1cc(/C=C2\N=C(SC(C)C(N)=O)N(c3ccc(OC(F)F)cc3)C2=O)ccc1O` (stereo not drawn), the fluorescence artifact activation is reported as 3.79%. Work on `CCOC(=O)C1(Cc2cccc(OC)c2)CCN(Cc2ccon2)CC1` yielded a fluorescence artifact activation of 1.14%. Molecule `CN(C)c1ccc(/C=C/C(=O)c2ccccc2O)cc1` has a fluorescence artifact activation of 0%. `CCOC(=O)C1(CCc2ccccc2)CCN(C(=O)c2occc2C)CC1` gave a fluorescence artifact activation of 3.37%. For `CC(OC(=O)/C(C#N)=C/c1ccc(N(C)C)cc1)C(=O)N(C)Cc1ccccc1` (stereo not drawn), the fluorescence artifact activation was 4.84%. Work on `CC(=O)N(C(C)=O)N1C(=O)c2cccc3c(N4CCOCC4)ccc(c23)C1=O` yielded a fluorescence artifact activation of 0.01%. For `N#C/C(=C/c1ccc(N2CCCCC2)o1)C(=O)Nc1ccc(Cl)cc1`, the fluorescence artifact activation was 36.7% (active). `CN1CCC/C1=C1/C(=O)N(c2ccccc2)N=C1NC(=O)Nc1cccc(Cl)c1` gave a fluorescence artifact activation of 0.05%. With `CCOc1ccc(C2OC34CCCCC3C(C#N)(C#N)C2(C#N)C(=N)O4)cc1OC` (stereo not drawn) the fluorescence artifact activation was 0.1%. For `COc1ccc(N=Nc2nc3cc(Br)c(Br)cc3n2C)c(OC)c1`, the fluorescence artifact activation was 765% (active). For `O=C(OCCN1CCCCC1)c1ccccc1Br`, the fluorescence artifact activation was -0.03%. Work on `O=C1NC(c2ccco2)Nc2sc3c(c21)CCN(Cc1ccccc1)C3` (stereo not drawn) yielded a fluorescence artifact activation of 0.37%. Work on `O=c1[nH]c2ccccc2nc1/C=C/c1ccc(F)cc1` yielded a fluorescence artifact activation of 0.04%. With `CCC(=O)N/C(=N/c1nc(C)cc(C)n1)Nc1ccccc1` the fluorescence artifact activation was 0.29%. Work on `O=C(O)c1ccccc1/C=N/NC(=S)NC1CCCCC1` yielded a fluorescence artifact activation of 0.11%. `O=C1N/C(=C\c2ccc(N3CCOCC3)c(F)c2)C(=O)N1Cc1ccccc1` showed a fluorescence artifact activation of 0.25%. For `CC[n+]1c(/C=C/C=C/N(C(C)=O)c2ccccc2)sc2ccccc21`, the fluorescence artifact activation was 49.8% (active). With `COc1cc(/C=C2\SC(=O)NC2=O)ccc1Oc1ccc([N+](=O)[O-])cn1` the fluorescence artifact activation was 25% (active). With `CCc1ccc(-n2c(O)c(C=NCCN(CC)CC)c(=O)[nH]c2=O)cc1` the fluorescence artifact activation was 2.92%. `O=C(NN1C(=O)/C(=C/c2ccc(O)cc2)SC1=S)c1ccccc1O` gave a fluorescence artifact activation of 0.14%. Work on `Cc1cc(C)n2nc(C(=O)N3CCCC(Nc4ccc(C(C)C)cc4)C3)cc2n1` (stereo not drawn) yielded a fluorescence artifact activation of 2.67%. `CCCOc1ccc(-c2nn(-c3ccccc3)cc2/C=C2\SC(N)=NC2=O)cc1` gave a fluorescence artifact activation of 0.02%. For `O=C(OCCN1C(=O)c2cccc3c(N4CCOCC4)ccc(c23)C1=O)c1ccc(Cl)cc1Cl`, the fluorescence artifact activation was 8.85%. Molecule `COC(=O)c1ccc(-c2ccc(F)cc2)nc1C` has a fluorescence artifact activation of -0.07%. With `COc1ccc(-[n+]2c(C)cc(/C=C3\Sc4ccccc4N3C)cc2C)cc1` the fluorescence artifact activation was 50.7% (active). In the case of `OC(CNCC1CCCO1)Cn1c2ccc(Br)cc2c2cc(Br)ccc21` (stereo not drawn), the fluorescence artifact activation is reported as 12.3% (active). With `COc1cccc(CNC(=O)CCC(=O)N2CC(C)Oc3ccccc32)c1OC` (stereo not drawn) the fluorescence artifact activation was 0.11%. For `COCCCn1c(=O)/c(=C\c2ccccc2OC(C)C)s/c1=C(/C#N)C(=O)Nc1ccc(C(=O)O)cc1`, the fluorescence artifact activation was 0.05%. Work on `N#C/C(=C\c1ccc(N2CCOCC2)o1)C(=O)NCC1CCCO1` (stereo not drawn) yielded a fluorescence artifact activation of -0.1%. `COc1cccc2c1C(=O)c1c(O)c3c(c(O)c1C2=O)C[C@](O)(C(C)=O)C[C@H]3O[C@@H]1C[C@@H](N)[C@@H](O)[C@@H](C)O1` showed a fluorescence artifact activation of -0.05%. Molecule `CCc1ccc(C(=O)NNC(=O)c2cccc(N3C(=O)CCC3=O)c2)cc1` has a fluorescence artifact activation of 2.93%. `c1ccc(-c2nc(-c3ccco3)n3ccccc23)cc1` gave a fluorescence artifact activation of 0.05%. `CCN(CC)c1ccc(-c2sc(Nc3ccccc3)n[n+]2-c2ccc(F)cc2)cc1` gave a fluorescence artifact activation of 3.87%. Molecule `CC(C)(CN1CCc2ccccc2C1)NS(=O)(=O)c1ccc(Cl)cc1` has a fluorescence artifact activation of 0.2%.
